Laboratory results as given in the RNAGym collection of RNA variant scans (doi:10.1126/science.aae0568).
This sample holds only a part of the variants without activity.

B1: tRNA (parent)
chain: GUUCCGUUGGCGUAAUGGUAACGCGUCUCCCUCCUAAGGAGAAGACUGCGGGUUCGAGUCCCGUACGGAACG

Variants of: B1
Assay: yeast fitness relative to wild type (ratio to wild type); higher = fitter; tRNA-Arg(CCU), competitive growth, 37 C, YPD
In short: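 A pool of Saccharomyces cerevisiae strains, each with a tRNA-Arg(CCU) gene variant at the native genomic locus, was competed in YPD at 37°C for 24 hours across six parallel replicates. The variants had been chemically synthesised at a 3% per-site mutation rate over 69 sites, and gene amplicons before and after competition were read by 100-nucleotide paired-end sequencing. Darwinian fitness relative to wild type rested on changes in genotype frequencies. Genotypes required ≥ 100 starting reads, and estimates < 0.5 were set to 0.5.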

Variant | yeast fitness
C4G C11U A42U G58A A69U | ≤ 0.5
A20U G25C C60G | 0.676
G17C A21C C34G A37U U47C G68C | ≤ 0.5
G12A C27G C55A C66U | ≤ 0.5
U16C U26A C46U G56A C61G G67A | ≤ 0.5
A14G U35C | 0.635
G25A C33G A42G G50A | 0.596
U8G C49U G51A A65U | ≤ 0.5
C27G C33G C55A | ≤ 0.5
A14U G68C A70G | ≤ 0.5
U19C G52C U64A | ≤ 0.5
A14C G23C A36U A70U | ≤ 0.5
U7G A21C G58C | ≤ 0.5
C29G C31G A37C C66A | 0.575
C4U C49A A65U | 0.583
C4U C61G C66U A69U | ≤ 0.5
G10A A14G C29G | ≤ 0.5
A21G G63A | 0.863
U3A A21C C24G C62U | 0.526
C11G G12A C27U A43G G67A | 0.606
U2A U13C U19G C22U C31U A40U G67A | ≤ 0.5
C24G C49A U53A G67A | ≤ 0.5
A15C G38A | 0.581
G23A C33G G50A | 0.53

Variant | yeast fitness
C5G C55G A70U | ≤ 0.5
C5G U8C | 0.843
A15C A37C | 0.639
C4G C30G C33A A70G | ≤ 0.5
G12A A14G A36U C46A | ≤ 0.5
U2G C4U A65G | 0.729
C5U C11A C24G C27G A36U G38C | ≤ 0.5
A15U C22U A57U | ≤ 0.5
C27U C31A G63A | ≤ 0.5
C24A C55G | 0.545
G25A C46G U53A A65C | ≤ 0.5
C4A G6A | 0.706
C11A G17C C22G G23C G58C A70G | ≤ 0.5
G9A A15G U16A G23C A69C | ≤ 0.5
G25A C29U C31G | ≤ 0.5
C24G C29G C46G G67C | ≤ 0.5
U7G A43C | 0.969
G12A A43U G48A C61G A70C | ≤ 0.5
C11A A21C G39C | ≤ 0.5
C11G C49U C61A A70G | ≤ 0.5
G12A C27G U32G G67C | ≤ 0.5
G12C C66U | 0.743
C5A U7C U19A G38C A42G C49G C55A A57C | ≤ 0.5
C11U U13C C30A G52A A69U | ≤ 0.5

Variant | yeast fitness
C4U A21U U35C G50C | ≤ 0.5
G10A A15U | 0.681
U7C U53A | 0.655
A14U G52A G56A | ≤ 0.5
A20C C24U C55G | 0.643
C4A A15C C60U U64A C66A G68A A69G | ≤ 0.5
G10C A20G C24U G38C | 0.561
U26G A45U G50A C55A | ≤ 0.5
C24U U32C A43U | 0.768
U13C G38C A43C G51C G56C A69G | ≤ 0.5
G9A G50C A69U | 0.752
C5A U13A A70C | ≤ 0.5
C5G A36C | 0.772
C27G C66A | ≤ 0.5
A40U G56A | 0.843
C24A A45U | 0.57
A42U A43G C61A | 0.723
U19A A40G G51A | ≤ 0.5
C5U C29G A37C C49U C66A | 0.627
C4G U13C G39C | ≤ 0.5
A15G C62U A70U | 0.73
C61U C66A | 0.644
G38C C61A | 0.608
C62G C66U | 0.652

Variant | yeast fitness
G63C G68U | 0.568
C11U G51A U59A | ≤ 0.5
U32C A36U G38A G50A G67A | ≤ 0.5
A42C A70G | 0.87
C30U A43U C62U | 0.845
U2C U54G | 0.657
U47A C60U G63C A69U | ≤ 0.5
A37U U47G A57C | ≤ 0.5
U7C C24U A42G U54A C55G | ≤ 0.5
A15G G25C G48A G56A | 0.79
C5G A36C G41C | ≤ 0.5
A45G U47A | 0.91
C4A C46U | 0.903
G12A U28G A36G | ≤ 0.5
U3C A40U G58A A69C | 0.656
U8G G38A G67A A69U | ≤ 0.5
G52A C60A | 0.696
C27U A57G | 0.959
C31G C33A C66A | 0.734
A20C C33U A43C G48C | 0.525
A20U C33A C55U C61A | ≤ 0.5
G9C C46U G48C C62U | ≤ 0.5
C33U C34G C62A | ≤ 0.5
C33A U54C | 0.561

Variant | yeast fitness
U54A C60G C66U | ≤ 0.5
U28C C55G C60A | ≤ 0.5
G12A G25A A65U | 0.756
U7C U59G C60A G68U | ≤ 0.5
G23A C24G U32G | 0.609
A36U A45G C66U A70G | ≤ 0.5
C4A G17A C22A C31A C33A C49A | 0.525
C5G U13G A20U A37G A69U | ≤ 0.5
U28G C61U | 0.808
C4U C34G C66A | 0.562
C11A C27U C33U U35C C62U A65G | ≤ 0.5
C11U C22U G67A | 0.586
G9A G23A C29U A43G G68U | ≤ 0.5
G12C A20U C31A A65G | ≤ 0.5
C4G U26A C30U | ≤ 0.5
U8A C34A A45C A65C | 0.718
C5A A21C A43U C46G C61G | ≤ 0.5
U3A C22G C33G G51A | ≤ 0.5
C27A U47C | 0.975
U47A G58C | 1.06
C5A G67A A69U | 0.523
G17C C33U G56A A69U | ≤ 0.5
A14C C33G G44C U54G G58C | ≤ 0.5
U3A C22G C29U G63C C66U | ≤ 0.5

Variant | yeast fitness
A36G G68A | 0.905
G12C A21C U26C U28C C46G C55U | ≤ 0.5
U19A G50U | 0.817
U3A A21G C46A | 0.695
U3G G48A A69U | 0.638
G6C C33G C34U C49U U64A | ≤ 0.5
G10C C22U A42U C60G | ≤ 0.5
A37U U54C U64A A69U | ≤ 0.5
G10A U35G | ≤ 0.5
A20U G23A A57C | ≤ 0.5
G18C U19A U28G A40C C62G C66G | ≤ 0.5
U16G C24U C29G C49G A65G | 0.601
A14G C46G G51C | ≤ 0.5
C31U G44C | 0.826
U8A U28C C61A G67C | ≤ 0.5
C11G U47C | 0.687
G9A G50A | 1
U19C G52A | 0.78
A15U G68A | 0.62
A14G G18C C29G C34U A45C | ≤ 0.5
G25C A70C | 1.05
A43G G67U | 0.85
G6C G51A A65G C66U | ≤ 0.5
U8C C27A A36U A37U | ≤ 0.5

Variant | yeast fitness
C11U C29G C31U A57U | ≤ 0.5
C27U G48A U59A | 0.684
C5G C46U C49U | 0.944
C5G U26G A36C C66A | ≤ 0.5
C5G A14U | 0.607
C11U A14C C22U A43C | ≤ 0.5
C4U C11G C29U U35C | ≤ 0.5
G51C U54A A57C | 0.859
U3C C4A A45G | 0.531
A14C C22G G63C | ≤ 0.5
A20U G44C C55A | ≤ 0.5
C22U A42G C55G | 0.567
G6A C24G G50A | ≤ 0.5
U3C C62G G68A | ≤ 0.5
C4U G6A A42C C66U | ≤ 0.5
C4G G10A A42C U54G | ≤ 0.5
G18C C22A A65G | ≤ 0.5
U7C U8C U26G | ≤ 0.5
G39A C55A G56A G67C | ≤ 0.5
U2A U13A A21C A42G | ≤ 0.5
U28A A36G G52C | ≤ 0.5
G10C G58U | ≤ 0.5
U35C A42C A43G G48A | 0.576
